In the library only some 2.5% were active in any assay of this set; here they are far more common.
SIAE inh: blocks human sialic acid acetylesterase; inhibition, % at 9.66 µM; SIAE FP-Rh probe binding, fluorescence polarization; 370,000 compounds, 0.69% hits; Q9HAT2;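 active = inhibition above a cutoff: mean of compounds within the control limits plus 3 SD of those, cut at about 17% in these data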;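 also: 0% = plate median of compound wells and 100% = probe without SIAE protein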
ABHD4 inh: inhibitors of mouse ABHD4; purified mABHD4, FP-Rh probe fluorescence polarization; inhibition, % at 8.92 µM; 370,000 compounds, 0.54% hits; AID 720543;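 active = inhibition exceeding the mean over every tested compound plus 3 SD, cut at about 30% in these data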;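 also: 0% = plate median of compound wells and 100% = S159A mutant with DMSO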
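Assay system: wild-type mouse ABHD4 protein; compound: single nominal dose of 8.92 µM, 0.89% DMSO final; schedule: 45 min + 60 min at 25 °C; measured by: FP readout, ex 525 nm / em 598 nm; evaluation: % inhibition of FP-Rh probe binding versus controls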
HTRA1 inh: inhibitors of human serine peptidase HTRA1. 340,000 compounds, 0.5% hits. inhibition, % at 5.96 µM. recombinant HTRA1, FP-rhodamine activity-based probe, fluorescence polarization; in the data active = inhibition above about 36%;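 also: 0% = enzyme with DMSO and 100% = wells lacking enzyme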
TCR-CD3 inh: inhibitors of human TCR-CD3 interaction; TAMRA-labeled TCR probe fluorescence, biochemical; inhibition, % at 9.4 µM; 360,000 compounds, 0.37% hits;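 also: recombinant mutant TCR 2C K166C tagged with TAMRA read by polarization; 0% = receptor in buffer alone and 100% = receptor with positive control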
PRMT1 inh: blocks human protein arginine methyltransferase 1 | Q99873 | 370,000 compounds, 1.3% hits | recombinant PRMT1, activity-based probe fluorescence polarization | inhibition, % at 2.79 µM | AID 652257;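 active = inhibition above about 21% made by adding two undisclosed values, limit read from the data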
Target sequence (Q99873 whole entry, looked up): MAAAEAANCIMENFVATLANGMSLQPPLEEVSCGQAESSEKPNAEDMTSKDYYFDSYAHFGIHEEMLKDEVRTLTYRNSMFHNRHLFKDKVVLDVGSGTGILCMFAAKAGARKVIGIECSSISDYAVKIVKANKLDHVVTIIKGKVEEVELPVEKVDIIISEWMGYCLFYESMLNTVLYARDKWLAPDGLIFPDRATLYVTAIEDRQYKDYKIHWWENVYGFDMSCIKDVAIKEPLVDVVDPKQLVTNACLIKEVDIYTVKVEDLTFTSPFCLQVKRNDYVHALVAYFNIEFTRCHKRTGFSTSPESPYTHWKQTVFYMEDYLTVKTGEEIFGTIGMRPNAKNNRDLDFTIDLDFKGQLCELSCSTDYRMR
BSA TAMRA ctr: interferes with TAMRA-BSA probe, flagging TCR-CD3 hits. shares compounds with TCR-CD3 inh. 1,200 compounds, 10% hits. inhibition, % at 9.4 µM. TAMRA-labeled BSA probe fluorescence counterscreen. AID 652035; in the data active = inhibition above about 23%;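 also: 0% = buffer low control and 100% = reference high control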
TCR-CD3 inh conf: confirmation of human TCR-CD3 interaction inhibitors | shares compounds with TCR-CD3 inh | TAMRA-labeled TCR probe fluorescence binding assay | inhibition, % at 9.4 µM | 1,200 compounds, 48% hits | AID 652036
* hit, by the source's call; . = not tested or not shown; + = active, no number. Rule as the data show it, unless noted: active = inhibition above about 19%; inactive = the rest.

SMILES	SIAE inh	ABHD4 inh	HTRA1 inh	TCR-CD3 inh	PRMT1 inh	BSA TAMRA ctr	TCR-CD3 inh conf
O=C(Nc1cccc(Cl)c1)OC1CCC12CCC(c1ccccc1)CC2 (stereo unspecified)	-16.2	-26.9	.	.	-6.0	.	.
CCOC(=O)C1=NOC(C(=O)Nc2cc(C)cc(C)c2)(C(=O)C2CC2)C1 (stereo unspecified)	1.1	-0.3	.	.	0.7	.	.
COC(=O)C1=C(C)N(Cc2ccc(C)cc2)C(=O)/C1=C\c1cc(OC)c(OC)c(OC)c1	3.6	-3.0	-10.0	6.4	-1.4	.	.
COCCCNC(=S)N/N=C/c1ccc(O)cc1O	13.4	2.4	.	20.4*	-2.4	-16.2	-5.1
CCCC(CCC)=NNc1ccc(S(=O)(=O)Nc2ccccc2OC)cc1[N+](=O)[O-]	-0.8	2.9	-4.7	8.7	1.8	.	.
O=C(NNC(=O)c1ccc2ccccc2c1O)c1cccs1	9.8	5.6	15.7	39.6*	-0.6	-2.3	32.8*
CNC(=O)C[C@@H]1CC[C@@H]2[C@H](COc3ccc(NC(=O)c4cccc(F)c4)cc3C(=O)N2C)O1	4.4	5.1	.	.	3.5	.	.
Cc1nn(C)c(C(=O)N/N=C/c2ccc(Br)cc2)c1Cl	-1.1	13.0	-3.6	21.4*	-1.4	1.4	3.4
COCCCn1c(=N)c(C(N)=S)cc2c(=O)n3cccc(C)c3nc21	4.0	0.8	26.7	27.8*	-0.3	-3.9	11.6
O=C(CCc1ccc(S(=O)(=O)N2CCOCC2)cc1)Nc1cc(Cl)ccc1N1CCOCC1	6.8	-2.0	1.1	20.6*	-3.6	5.7	3.5
Cc1ccc(-n2c(SCc3c(Cl)cccc3Cl)nnc2-c2ccco2)cc1	-0.9	-8.9	.	.	1.0	.	.
C=CCn1c(-c2ccco2)n[nH]c1=S	-4.6	-0.7	5.5	54.1*	0.0	1.0	-0.1
CC(C)N1CCCCC(NC(=O)c2c(F)cccc2F)C1=O (stereo unspecified)	1.2	-3.8	.	.	-5.1	.	.
O=C(Nc1cccc(NC(=O)c2ccc(-c3ccc(Br)cc3)o2)c1)c1ccco1	-91.2	-56.3	-76.0	55.8*	-3.5	24.5*	44.3*
O=C(/C=C/c1ccc([N+](=O)[O-])cc1)c1cccs1	4.5	-3.6	8.1	-2.9	-1.8	.	.
Cc1ccc(/C=N\NC(=O)CN2CCN(S(=O)(=O)c3ccc(Br)cc3)CC2)s1	1.0	1.1	.	.	-2.4	.	.
O=C(Nc1cccc(Cc2ccccc2)c1)Nc1cccc2[nH]c([C@@H]3O[C@H](CO)[C@@H](O)[C@H](O)[C@H]3O)nc12	13.1	11.3	.	-1.5	4.5	.	.
CC(C)CNC(=O)OCc1cn(Cc2cc(F)ccc2F)nn1	-1.2	-1.3	.	.	0.5	.	.
O=S(=O)(c1ccc2nc(-c3ccccc3)[nH]c2c1)N1CCN(c2cccc(Cl)c2)CC1	-8.4	-4.0	-2.4	68.5*	1.2	27.1*	45.5*
O=C(N/N=C/c1cccc([N+](=O)[O-])c1)c1ccc(COc2ccccc2-c2ccccc2)cc1	-19.4	-7.2	-27.3	49.8*	-3.3	21.3	50.2*
C[C@H]1CN([C@@H](C)CO)S(=O)(=O)c2ccc(Br)cc2O[C@@H]1CN(C)Cc1ccccc1	8.3	-4.4	-31.2	8.2	-0.5	.	.
O=C(NCC(O)c1ccc([N+](=O)[O-])cc1)C1=COCCO1 (stereo unspecified)	1.7	0.0	0.6	+	1.0	0.3	1.4
CC1=NN(C(=O)c2ccccc2Br)C(O)(c2ccc(Cl)cc2)C1 (stereo unspecified)	-7.9	1.8	23.3	27.6*	-3.2	-6.5	13.2
COC(=O)C1CCN(C(=O)c2cc(-c3ccco3)nc3ccccc23)CC1	11.5	22.4	21.6	26.6*	22.3*	4.3	30.8*
Cc1ccc(S(=O)(=O)/N=C2\C=C(NS(=O)(=O)c3ccccc3)C(=O)c3ccccc32)cc1	-6.3	26.5	-2.2	-0.8	-1.4	.	.
SMILES	SIAE inh	ABHD4 inh	HTRA1 inh	TCR-CD3 inh	PRMT1 inh	BSA TAMRA ctr	TCR-CD3 inh conf
O=C(N[C@@H]1CCCc2c1cnn2-c1ccc(F)cc1F)c1ccccn1	4.3	-2.4	.	.	-3.9	.	.
O=C(Nc1ccc(F)cc1)Nc1c(-c2ccc(C(F)(F)F)cc2)nc2ncccn12	2.3	5.2	.	.	1.7	.	.
CN=c1c([N+](=O)[O-])nn(-c2ccc3c(c2)OCCO3)n1O	9.4	-1.8	-4.6	63.5*	-0.3	0.0	1.6
COc1ccc(-c2nn(-c3ccccc3)cc2/C=N/NC(=O)c2cccc(S(=O)(=O)Nc3ccccc3OC)c2)cc1	-99.3	-3.3	-26.1	41.1*	1.4	31.8*	45.8*
CC(=O)Oc1ccc2occ(/C=N/c3cc(=O)[nH]c(=S)[nH]3)c(=O)c2c1	-2.6	12.0	-8.3	19.3*	4.7	-7.2	12.7
COc1ccccc1C(=O)NNC(=S)NC(=O)c1ccco1	6.1	2.3	4.3	21.5*	-1.0	-8.7	13.9
Cc1cccc(OCC(=O)NCC(=O)N/N=C/c2cc(Br)cc(Br)c2O)c1	5.4	-6.2	18.0	51.3*	4.0	-18.5	41.3*
O=C1C=C(Nc2ccccc2)C(=O)c2ccccc21	-1.7	19.2	16.6	4.1	0.8	.	.
Cn1nnnc1SCC(=O)Nc1cc(C(C)(C)C)nn1-c1ccccc1	-1.9	-1.8	-1.6	-0.8	0.2	.	.
O=C(Nc1ccc(C(F)(F)F)cc1)OC1CC2CC1[C@H]1CCCCN1C2 (stereo partly specified)	-4.5	2.6	.	.	-0.7	.	.
O=C(CN1CCN(Cc2ccccc2)CC1)N/N=C\c1c2ccccc2cc2ccccc12	5.0	4.7	.	.	-3.9	.	.
Cn1cccc1CC(=O)NNC(=S)NC(=O)c1ccccc1Br	3.5	9.8	6.6	28.0*	3.4	-3.8	16.4
O=C(CN1CCN(c2ccc(F)cc2)CC1)Nc1ccc2c(c1)OCCO2	2.5	1.4	-3.4	-9.2	1.0	.	.
O=C1CC(N(CCc2ccccc2)C(=S)Nc2ccccc2)C(=O)N1c1ccc(Br)cc1 (stereo unspecified)	-140.5	-118.3	-139.2	24.1*	-0.5	2.9	3.0
NC(=O)[C@@H]1CC2(CC(c3cccc(NC(=O)COc4ccc(Cl)cc4)c3)=NO2)CN1C(=O)COc1ccc(Cl)cc1 (stereo partly specified)	-59.6	-37.9	-77.8	26.9*	-0.3	13.4	23.6*
O=C(O)c1cc(Cl)ccc1-c1ccc(/C=C/c2cc(C(F)(F)F)[nH]c(=O)n2)o1	-4.8	-8.3	2.2	19.0*	2.5	1.6	3.0
C/C(=N\NC(=O)COc1ccccc1-c1ccccc1)c1ccc(O)cc1O	6.9	-10.4	-32.7	19.3*	1.3	-12.4	29.1*
O=S(=O)(Nc1cccc2ncccc12)c1cccc(C(F)(F)F)c1	0.8	-41.6	-4.2	20.4*	1.4	3.1	8.4
Cc1ccc(NCSc2ccc(Cl)cc2)cc1	5.7	4.7	4.7	4.5	1.1	.	.
O=C(NNC(=S)NC(=O)c1cccc([N+](=O)[O-])c1)c1ccc(O)cc1	-0.8	9.9	12.9	20.1*	1.5	-1.7	33.5*
